Results taken from publication PMC7610821 (Chemical communications (Cambridge, England), 2020).

Experiments:
HCT116 cells = test: Cell viability of HCT116 cells by flow cytometry; assay type: cell-based, human; settings: HCT116, 40μM, 48 hours
In short: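 Human colon cancer HCT116 cells were exposed to the test compound at 10 and 40 μM. A reference class I HDAC inhibitor was run alongside. Viability was scored by flow cytometry after 48 h of treatment.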

[1] = molecular target: LSD1-CoREST-HDAC1 complex (Homo sapiens, UniProt Q13547); test: AMC-fluorescence histone deacetylase inhibition assay with purified complex; assay type: biochemical; settings: compared with CI-994, Fig 3A
LSD1-CoREST-HDAC1 complex, sequence (Q13547 whole entry, other chains not shown): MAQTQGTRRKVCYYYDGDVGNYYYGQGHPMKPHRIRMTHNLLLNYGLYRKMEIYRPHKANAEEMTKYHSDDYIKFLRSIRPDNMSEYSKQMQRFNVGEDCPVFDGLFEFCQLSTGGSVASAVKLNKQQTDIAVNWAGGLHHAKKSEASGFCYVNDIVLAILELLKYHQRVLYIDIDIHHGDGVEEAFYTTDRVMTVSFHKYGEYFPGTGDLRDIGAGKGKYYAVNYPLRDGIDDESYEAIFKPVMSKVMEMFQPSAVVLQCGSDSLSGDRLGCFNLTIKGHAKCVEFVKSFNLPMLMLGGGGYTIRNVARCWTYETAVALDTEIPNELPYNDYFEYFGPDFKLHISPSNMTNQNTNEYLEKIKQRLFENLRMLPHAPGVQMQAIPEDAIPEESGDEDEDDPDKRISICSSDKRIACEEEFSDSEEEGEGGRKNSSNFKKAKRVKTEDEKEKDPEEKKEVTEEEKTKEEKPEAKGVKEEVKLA
LSD1-CoREST-HDAC1 complex, sequence (Q9UKL0 86-485 partner limits assumed, other chains not shown): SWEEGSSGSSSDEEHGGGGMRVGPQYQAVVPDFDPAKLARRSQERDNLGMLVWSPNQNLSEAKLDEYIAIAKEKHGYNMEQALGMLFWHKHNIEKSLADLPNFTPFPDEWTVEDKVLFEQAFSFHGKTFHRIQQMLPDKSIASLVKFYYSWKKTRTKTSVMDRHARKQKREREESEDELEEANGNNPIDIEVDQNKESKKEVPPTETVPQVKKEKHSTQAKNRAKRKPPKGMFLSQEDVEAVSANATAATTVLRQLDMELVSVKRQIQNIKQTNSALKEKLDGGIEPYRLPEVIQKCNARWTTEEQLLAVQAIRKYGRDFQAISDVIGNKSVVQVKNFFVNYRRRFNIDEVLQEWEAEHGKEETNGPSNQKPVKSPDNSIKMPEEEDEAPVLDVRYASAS

[2] = test system: Histone 3 Lysine 56 acetylation (H3K56Ac); test: H3K56 acetylation by quantitative western blotting in ES cells; assay type: cell-based; settings: E14 mouse ES cells, 24h; CI-994 = 40μM, Panobinostat = 30 nM

Compound: CC(=O)Nc1ccc(C(=O)Nc2ccccc2N)cc1 [CI-994]
- Cell death (HCT116 cells): 73%

Compound: CC(=O)Nc1ccc(C(=O)Nc2ccccc2NC(=O)OC(C)(C)C)cc1 [Compound 5]
- HDAC inhibition of the LSD1-CoREST-HDAC1 complex (in words) [1]: no HDAC inhibition

Compound: Cc1[nH]c2ccccc2c1CCNCc1ccc(/C=C/C(=O)NO)cc1 [Panobinostat]
- H3K56 acetylation increase, fold compared to non-treated cells [2]: 15-20 fold
